# What was measured:
# MCF7 [1] = assay: In vitro effect on 10-formyltetrahydrofolate (10-CHO-THF) in MCF-7 cells at 100 uM (control= 1.7); Folate pools; type: functional, Homo sapiens
# MCF7 [2] = assay: In vitro effect on total folates in MCF-7 cells at 100 uM(control= 4.0); Folate pools; type: functional, Homo sapiens
# MCF7 [3] = assay: In vitro effect on 10-formyldihydrofolate (10-CHO-DHF) in MCF-7 cells at 100 uM (control= 0.2); Folate pools; type: functional, Homo sapiens
# MCF7 [4] = assay: In vitro effect on 5-methyltetrahydrofolate (5-CH3-THF) in MCF-7 cells at 100 uM (control= 0.7); Folate pools; type: functional, Homo sapiens
# MCF7 [5] = assay: In vitro effect on dihydrofolate (DHF) in MCF-7 cells at 100 uM (control= 0.2); Folate pools; type: functional, Homo sapiens
# MCF7 [6] = assay: In vitro effect on 10-formylfolic acid (10-CHO-FA) in MCF-7 cells at 100 uM(control= 0.1); Folate pools; type: functional, Homo sapiens
# MCF7 [7] = assay: In vitro effect on tetrahydrofolate (THF) in MCF-7 cells at 50 uM (control=1.0); Folate pools; type: functional, Homo sapiens
# MCF7 [8] = assay: In vitro effect on 10-formylfolic acid (10-CHO-FA) in MCF-7 cells at 50 uM(control= 0.1); Folate pools; type: functional, Homo sapiens
# MCF7 [9] = assay: In vitro effect on 5-formyltetrahydrofolate (5-CHO-THF) in MCF-7 cells at 50 uM(control=0.1); Folate pools; type: functional, Homo sapiens
# MCF7 [10] = assay: In vitro effect on 5-methyltetrahydrofolate (5-CH3-THF) in MCF-7 cells at 50 uM(control=0.7); Folate pools; type: functional, Homo sapiens
# MCF7 [11] = assay: In vitro effect on 5-formyltetrahydrofolate (5-CHO-THF) in MCF-7 cells at 100 uM (control= 0.1); Folate pools; type: functional, Homo sapiens
# Dihydrofolate reductase = molecular target: T1, Dihydrofolate reductase (Homo sapiens, UniProt P00374); assay: Compound was evaluated for the inhibition of dihydrofolate reductase obtained from human; conditions: read-out: I50
# T1 sequence (P00374 whole entry): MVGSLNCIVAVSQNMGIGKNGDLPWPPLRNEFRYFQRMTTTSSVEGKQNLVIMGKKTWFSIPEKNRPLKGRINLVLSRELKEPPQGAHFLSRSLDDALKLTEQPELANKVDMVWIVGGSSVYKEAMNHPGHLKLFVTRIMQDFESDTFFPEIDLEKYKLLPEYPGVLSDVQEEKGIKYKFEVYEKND
# Thymidylate synthase = Thymidylate synthase (Homo sapiens, UniProt P04818); assay: Compound was evaluated for the inhibition of thymidylate synthase obtained from human; conditions: read-out: I50
# Chain of Thymidylate synthase (P04818 whole entry): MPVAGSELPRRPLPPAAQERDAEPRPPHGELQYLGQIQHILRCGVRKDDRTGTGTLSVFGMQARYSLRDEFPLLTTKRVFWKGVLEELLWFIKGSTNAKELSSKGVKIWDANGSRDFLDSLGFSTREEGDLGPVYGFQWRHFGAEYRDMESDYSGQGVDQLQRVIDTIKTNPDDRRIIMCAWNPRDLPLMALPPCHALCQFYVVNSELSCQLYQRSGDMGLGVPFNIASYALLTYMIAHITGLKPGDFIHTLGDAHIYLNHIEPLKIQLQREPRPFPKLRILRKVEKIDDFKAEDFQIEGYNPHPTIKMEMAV
# Summary of the method: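 Human thymidylate synthase came from an SV40-transformed fibroblast line, cloned and expressed in E. coli, and purified to homogeneity by affinity chromatography. Activity was measured by the ³H-release method.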
# MCF7 [12] = assay: In vitro effect on folic acid (FA) in MCF-7 cells at 100 uM (control= 0.0); Folate pools; type: functional, Homo sapiens
# MCF7 [13] = assay: In vitro effect on folic acid (FA) in MCF-7 cells at 50 uM (control= 0.0); Folate pools; type: functional, Homo sapiens
# MCF7 [14] = assay: In vitro effect on 10-formyldihydrofolate (10-CHO-DHF) in MCF-7 cells at 50 uM (control= 0.2); Folate pools; type: functional, Homo sapiens
# MCF7 [15] = assay: In vitro effect on dihydrofolate (DHF) in MCF-7 cells at 50 uM (control=0.2); Folate pools; type: functional, Homo sapiens
# [16] = molecular target: Bifunctional purine biosynthesis protein ATIC (Homo sapiens) (UniProt P31939); assay: Compound was evaluated for the inhibition of 5-aminoimidazole-4-carboxamide ribonucleotide transformylase obtained from human at 100 uM
# Chain of Bifunctional purine biosynthesis protein ATIC (Homo sapiens) (P31939 whole entry, looked up): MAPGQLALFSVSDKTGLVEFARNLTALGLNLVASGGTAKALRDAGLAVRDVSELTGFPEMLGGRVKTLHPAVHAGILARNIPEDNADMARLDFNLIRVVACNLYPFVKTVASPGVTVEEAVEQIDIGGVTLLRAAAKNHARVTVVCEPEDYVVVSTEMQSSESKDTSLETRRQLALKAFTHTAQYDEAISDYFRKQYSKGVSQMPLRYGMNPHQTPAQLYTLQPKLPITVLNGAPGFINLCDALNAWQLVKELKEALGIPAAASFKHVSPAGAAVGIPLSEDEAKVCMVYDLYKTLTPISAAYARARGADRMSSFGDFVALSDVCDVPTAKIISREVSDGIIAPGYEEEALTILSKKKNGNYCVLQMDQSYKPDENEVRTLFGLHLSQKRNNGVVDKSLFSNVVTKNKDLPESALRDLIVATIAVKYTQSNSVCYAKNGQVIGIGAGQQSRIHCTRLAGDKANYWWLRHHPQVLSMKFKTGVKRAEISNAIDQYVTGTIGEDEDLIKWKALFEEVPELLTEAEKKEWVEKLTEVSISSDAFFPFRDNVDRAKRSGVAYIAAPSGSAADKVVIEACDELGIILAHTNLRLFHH
# Summary of the method: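 AICAR transformylase partially purified from human MOLT-4 cells by a modified literature procedure. Activity was followed with a continuous spectrophotometric assay.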
# MCF7 [17] = assay: In vitro effect on total folates in MCF-7 cells at 50 uM (control= 4.0); Folate pools; type: functional, Homo sapiens
# MCF7 [18] = assay: In vitro effect on 10-formyltetrahydrofolate (10-CHO-THF) in MCF-7 cells at 50 uM (control= 1.7); Folate pools; type: functional, Homo sapiens
# MCF7 [19] = assay: In vitro effect on tetrahydrofolate (THF) in MCF-7 cells at 100 uM(control= 1.0); Folate pools; type: functional, Homo sapiens
# MCF7 [20] = assay: In vitro effect on dihydrofolate (DHF) in MCF-7 cells at 1 uM(control= 0.2); Folate pools; type: functional, Homo sapiens
# MCF7 [21] = assay: In vitro effect on 5-methyltetrahydrofolate (5-CH3-THF) in MCF-7 cells at 1 uM(control= 0.7); Folate pools; type: functional, Homo sapiens
# MCF7 [22] = assay: In vitro effect on total folates in MCF-7 cells at 1 uM(control= 4.0); Folate pools; type: functional, Homo sapiens
# MCF7 [23] = assay: In vitro effect on 10-formyltetrahydrofolate (10-CHO-THF) in MCF-7 cells at 1 uM(control= 1.7); Folate pools; type: functional, Homo sapiens
# MCF7 [24] = assay: In vitro effect on tetrahydrofolate (THF) in MCF-7 cells at 1 uM(control= 1.0); Folate pools; type: functional, Homo sapiens
# MCF7 [25] = assay: In vitro effect on 5-formyltetrahydrofolate (5-CHO-THF) in MCF-7 cells at 1 uM(control= 0.1); Folate pools; type: functional, Homo sapiens
# MCF7 [26] = assay: In vitro effect on 10-formyldihydrofolate (10-CHO-DHF) in MCF-7 cells at 1 uM(control= 0.2); Folate pools; type: functional, Homo sapiens
# MCF7 [27] = assay: In vitro effect on folic acid (FA) in MCF-7 cells at 1 uM(control= 0.0); Folate pools; type: functional, Homo sapiens
# MCF7 [28] = assay: In vitro effect on 10-formylfolic acid (10-CHO-FA) in MCF-7 cells at 1 uM(control= 0.1); Folate pools; type: functional, Homo sapiens
structure (smiles),measurement,setting,value
NCCCC(NC(=O)c1ccc(NCC2CNc3nc(N)nc(O)c3C2)cc1)C(=O)O (stereo not given),Activity,MCF7 [1],1.7 pM (10e6*cells)-1
same,Activity,MCF7 [2],3.9 pM (10e6*cells)-1
same,Activity,MCF7 [3],0.3 pM (10e6*cells)-1
same,Activity,MCF7 [4],0.6 pM (10e6*cells)-1
same,Activity,MCF7 [5],0.2 pM (10e6*cells)-1
same,Activity,MCF7 [6],0.1 pM (10e6*cells)-1
same,Activity,MCF7 [7],1 pM (10e6*cells)-1
same,Activity,MCF7 [8],0.2 pM (10e6*cells)-1
same,Activity,MCF7 [9],0.2 pM (10e6*cells)-1
same,Activity,MCF7 [10],0.6 pM (10e6*cells)-1
same,Activity,MCF7 [11],0.1 pM (10e6*cells)-1
same,IC50,Dihydrofolate reductase,2 µM
same,IC50,Thymidylate synthase,470 µM
same,Activity,MCF7 [12],0 pM (10e6*cells)-1
same,Activity,MCF7 [13],0 pM (10e6*cells)-1
same,Activity,MCF7 [14],0.3 pM (10e6*cells)-1
same,Activity,MCF7 [15],0.2 pM (10e6*cells)-1
same,inhibition,[16],16%
same,Activity,MCF7 [17],4.1 pM (10e6*cells)-1
same,Activity,MCF7 [18],1.8 pM (10e6*cells)-1
same,Activity,MCF7 [19],0.9 pM (10e6*cells)-1
CN(Cc1cnc2nc(N)nc(N)c2n1)c1ccc(C(=O)N[C@@H](CCC(=O)O)C(=O)O)cc1 [METHOTREXATE],Activity,MCF7 [20],1.6 pM (10e6*cells)-1
same,Activity,MCF7 [21],0.1 pM (10e6*cells)-1
same,Activity,MCF7 [22],4.1 pM (10e6*cells)-1
same,Activity,MCF7 [23],0.8 pM (10e6*cells)-1
same,Activity,MCF7 [24],0.4 pM (10e6*cells)-1
same,Activity,MCF7 [25],0.1 pM (10e6*cells)-1
same,Activity,MCF7 [26],0.6 pM (10e6*cells)-1
same,Activity,MCF7 [27],0.1 pM (10e6*cells)-1
same,Activity,MCF7 [28],0.3 pM (10e6*cells)-1
